Compound activity as filed in PubChem BioAssay.
Env fusion inh: blocks HIV Env-driven cell-cell fusion; 360,000 tested, 1.1% active; inhibition, % at 12.3 µM; HeLa-JRFL Env/CEM21 cell fusion, luciferase; AID 651610;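 active = mean replicate inhibition score of at least 50 and every replicate individually at or above 50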;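 also: 0% = plate neutral controls and 100% = maraviroc near 300 nM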
PAX8 reporter: PAX8 transcriptional activity inhibition; 360,000 tested, 1.2% active; RMG-I TPO-luciferase reporter, SteadyGlo, 24 h; AID 652154; inhibition, % at 12.6 µM;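 active = mean replicate inhibition at least 60% with every replicate also reaching 60%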;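 also: luciferase light reporting Pax8 driven TPO promoter activity; plate controls were median of neutral control wells for no effect and mitoxantrone controls for full effect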
dFosB activator: mouse delta FosB homodimer activation. activation, % at 25 µM. P13346. purified delta FosB, TAMRA-CDK5 oligo fluorescence polarization; percent of positive-control signal above neutral wells. 340,000 tested, 0.99% active;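 active = mean activation above about 17%, with every replicate also reaching it, limit read from the data, passing the limit was not always enough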
Target sequence (P13346 whole entry, looked up): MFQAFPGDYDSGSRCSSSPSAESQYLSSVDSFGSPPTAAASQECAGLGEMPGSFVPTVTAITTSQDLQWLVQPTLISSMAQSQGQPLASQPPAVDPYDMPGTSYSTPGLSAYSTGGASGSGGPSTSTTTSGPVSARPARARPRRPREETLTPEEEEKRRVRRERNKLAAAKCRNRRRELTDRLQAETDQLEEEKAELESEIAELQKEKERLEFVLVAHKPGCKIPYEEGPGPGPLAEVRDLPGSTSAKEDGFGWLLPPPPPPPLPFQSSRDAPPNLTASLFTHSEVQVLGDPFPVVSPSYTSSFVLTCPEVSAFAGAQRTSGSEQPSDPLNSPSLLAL
GSIS activator: primary screen for activators of insulin secretion dependent on glucose, INS-1E cells, GLuc reporter luminescence; AID 743287; activation, % at 16.6 µM; 370,000 tested, 0.61% active; INS-1E GLuc reporter insulin secretion, 2-3 h;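 active = lowest replicate activation of at least 40%, so every replicate reaches that level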;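 also: 0% = median of neutral control wells and 100% = median of IBMX positive control wells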
CDK5 inh: CDK5/p35 (human) kinase inhibition; Recombinant CDK5/p35, ADP-Glo luminescence, 60 min; inhibition, % at 10 µM; 330,000 tested, 0.01% active; Q00535+Q15078;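 active = highest replicate inhibition of at least 50% and at least 75% of replicates reaching 50%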;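 also: plate controls were DMSO neutral control for no effect and GW8510 at 10 µM for full effect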
Cneo AK release: Cryptococcus neoformans lysis via adenylate kinase release; C. neoformans lysis, adenylate kinase release luminescence, 4 h; normalised: neutral wells 0, clomiphene wells 100; lysis activity, % at 15 µM; 360,000 tested, 0.2% active;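 active = mean lysis activity across replicates of at least 80%, whatever share of replicates individually reach that level; inactive = mean lysis activity below 80%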
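Assay system: C. neoformans cells. Amount: yeast cell density of 5 × 10^6 cells/mL. Technique: AK luminescence. Buffer or medium: YPD. Times: static 4 h at 37 °C with compound, 1 h detection. Dosing: single-point compound dose. Read-out: lysis from increased AK signal.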
* marks the source's active call; other numbers are inactive results; u = inconclusive; x = no result shown; [ ] = another dose, or the depositor's remark. Only some compounds are listed: those with a hit (about 2.9% of all), similar ones and a draw of the others.

SMILES | Env fusion inh | PAX8 reporter | dFosB activator | GSIS activator | CDK5 inh | Cneo AK release
Cc1nc2sc(C(c3ccco3)N3CCN(C(c4ccccc4)c4ccccc4)CC3)c(O)n2n1 (configuration not stated) | -110.5 | 87.5* | -8.8 | x | 0.3 | 3.1
O=C(C[C@H]1CC[C@H]2[C@@H](COC[C@H](O)CN2C(=O)c2cccnc2)O1)Nc1ccc(-c2ccccc2)cc1 | 7.8[16.7 µM] | -0.1 | x | -15.1 | x | -3.8
CC1(C(=O)NCc2cccc3ccccc23)CCN1Cc1ccc(OC(F)(F)F)cc1 (configuration not stated) | 35.1 | 14.7 | x | 203.3* | x | -1.1
C[C@H](CO)N1C[C@H](C)[C@@H](CN(C)C(=O)c2ccccc2F)Oc2ncc(-c3ccccc3)cc2C1=O | 1.0[16.7 µM] | -25.1 | x | -13.1 | x | 0.7
Cc1cccc(S(=O)(=O)N[C@H]2CC[C@@H](CCNC(=O)Nc3cc(F)ccc3F)O[C@@H]2CO)c1 | 7.5[16.7 µM] | 12.8 | x | 2.6 | x | -5.4
Cc1ccc(C(=O)C[n+]2cc(-c3ccc(C)cc3)n3c2CCCCC3)cc1 | 68.0* | x | -4.5 | -42.4 | -0.9 | 2.4
COc1ccc(Br)cc1C(=O)Nc1cc(C)cc(C)c1 | x | x | -7.7 | 81.7* | -0.2 | -2.3
COc1ccc(-c2ccc3c(c2)[C@@H]2[C@@H](CCN2C(=O)NC2CCCCC2)[C@@H](CO)N3C)cc1 | x | 84.8* | x | -45.0 | x | 0.0
Cc1cccc(CS(=O)(=O)c2ncc(Cl)c(C(=O)Nc3c(C)cccc3C)n2)c1 | 34.4 | -12.9 | -3.6 | 79.8* | x | 2.2
O=C1CSC(c2ccccc2)N1c1ccccc1F (configuration not stated) | -2.2 | -6.0 | -2.9 | 38.7 | -2.4 | -0.1
COc1cccc(-c2ccc3c(c2)[C@@H]2[C@@H](CCN2C(=O)NC2CCCC2)[C@H](CO)N3C)c1 | x | u | x | -0.1 | x | 3.0
O=C(NCc1cccc(F)c1)[C@H]1[C@H](CO)[C@H]2Cn3c(ccc(-c4cccnc4)c3=O)[C@@H]1N2CC1CC1 | -1.5[16.7 µM] | -2.2 | x | 2.1 | x | -3.2
C[C@@H]1CCCCO[C@H](CN(C)C(=O)Nc2ccccc2)[C@H](C)CN([C@@H](C)CO)C(=O)c2cc(NS(=O)(=O)c3cn(C)cn3)ccc2O1 | -6.2[16.7 µM] | -5.1 | x | 9.3 | x | -4.9
OC[C@H]1O[C@@H](n2cnc3c(Nc4ccccc4)ncnc32)[C@H](O)[C@@H]1O | -4.5 | -14.7 | 2.1 | x | -1.7 | -1.9
CCCNC(=O)N1C[C@H](O)COC[C@@H]2O[C@@H](CC(=O)N3CCC(Cc4ccccc4)CC3)CC[C@H]21 | 4.4[16.7 µM] | -3.2 | x | -9.8 | x | 7.3
CN=c1scc(-c2ccc([N+](=O)[O-])cc2)n1/N=C/c1ccco1 | -45.3 | -133.4 | 0.3 | -0.1 | -0.3 | -2.1
CCCN1C[C@H](C)[C@@H](OC)CN(C)C(=O)c2cc(NC(=O)c3cccc(F)c3)ccc2OC[C@@H]1C | x | x | x | -14.4 | x | 116.6*
CSc1nc(N2CCOCC2)c2ccccc2n1 | x | x | -6.8 | 92.5* | -0.6 | x
OCC1OC(n2ccc3c(NO)ncnc32)C(O)C1O (configuration not stated) | 90.7* | x | -7.4 | -16.5 | 1.3 | x
O=C(C[C@@H]1CC[C@@H]2[C@H](COC[C@H](O)CN2Cc2ccc(F)cc2)O1)NCCc1ccccc1 | x | 12.4 | x | -10.9 | x | -2.6
COc1ccc(NC(=O)Nc2ccc3c(c2)C(=O)N([C@@H](C)CO)C[C@@H](C)[C@H](CN(C)Cc2ccc(C(=O)O)cc2)OCCCC[C@@H](C)O3)cc1 | -28.9[16.7 µM] | -5.7 | x | 7.3 | x | -0.6
COc1cccc(S(=O)(=O)N2CCC3(CC2)CN(C(=O)Nc2cccc(F)c2)[C@@H](CO)c2[nH]c4cc(OC)ccc4c23)c1 | 72.4*[16.7 µM] | x | x | 8.9 | x | x
CCOC(=O)N1CCN(C(=O)c2oc3ccc(S(=O)(=O)N4CC(C)CC(C)C4)cc3c2C)CC1 (configuration not stated) | 61.7* | 3.7 | -19.3 | -30.1 | -0.1 | -0.8
CO[C@H](CN(C)S(=O)(=O)c1ccc(Cl)cc1)[C@H](C)CN([C@@H](C)CO)S(=O)(=O)c1cccc(Cl)c1 | 60.7*[16.7 µM] | -8.3 | x | -33.1 | x | -5.8
O=S(=O)(Nc1cccc(-c2cn3cccnc3n2)c1)c1ccc(Cl)cc1 | x | 131.8* | -15.4 | -6.4 | 0.3 | -0.6
SMILES | Env fusion inh | PAX8 reporter | dFosB activator | GSIS activator | CDK5 inh | Cneo AK release
COc1ccc(-n2nc3c(N4CCC(C(=O)NCc5ccccc5C)CC4)nnc(C)c3c2C)cc1 | x | x | 76.8* | x | 1.0 | 1.5
COc1ccc(NC(=O)C2(C)CCN2Cc2ccccc2OC(F)F)cc1OC (configuration not stated) | 71.5* | 20.5 | x | -5.6 | x | -0.5
CCOC(=O)c1cccc(NC(=O)c2cnccn2)c1 | -22.7 | x | 2.2 | x | 0.3 | -0.6
CC(C)NC(=O)Nc1ccc2c(c1)C(=O)N(C)[C@H]1CC[C@@H](CC(=O)Nc3ccccc3)O[C@H]1CO2 | -9.0[16.7 µM] | -3.5 | x | 0.6 | x | -3.5
CC(C)NC(=O)Nc1ccc2c(c1)C(=O)N([C@@H](C)CO)C[C@@H](C)[C@@H](CN(C)Cc1ccncc1)OCCCC[C@@H](C)O2 | 13.3[16.7 µM] | -8.6 | x | 12.2 | x | 0.1
C[C@@H]1CN([C@@H](C)CO)C(=O)c2cccc(NC(=O)c3cnccn3)c2O[C@H]1CN(C)Cc1ccc(Cl)c(Cl)c1 | 62.6*[16.7 µM] | -35.2 | x | -34.0 | x | 47.1
CCCC(=O)Nc1ccc2c(c1)OC[C@H](C)N(Cc1ccncc1)C[C@H](C)[C@H](OC)CN(C)C2=O | 63.5*[16.7 µM] | x | x | 10.0 | x | 1.3
COC(=O)C[C@H]1C[C@@H]2c3cc(NS(=O)(=O)c4ccccc4)ccc3O[C@@H]2[C@H](CO)O1 | 29.5[16.7 µM] | 3.7 | x | -2.6 | x | -9.8
O=C(C1CCOCC1)N1CC(=O)N2[C@H](CO)[C@H](c3ccc(C#CC4CC4)cc3)[C@H]2C1 | x | -14.0 | x | -0.6 | x | x
O=C(C[C@H]1CC[C@@H]2[C@H](COC[C@H](O)CN2C(=O)Nc2ccc(Cl)c(Cl)c2)O1)NCc1ccc(Cl)cc1 | x | 13.6 | x | -29.4 | x | -8.3
COCCNC(=O)C[C@H]1C[C@H]2c3cc(NC(=O)Nc4ccc(C(F)(F)F)cc4)ccc3O[C@H]2[C@H](CO)O1 | 13.8[16.7 µM] | 6.4 | x | 6.4 | x | 1.5
O=C(O)C/C(=C\c1cccc(NC(=O)c2ccccc2Cl)c1)c1nc2ccccc2s1 | -13.6 | 13.0 | -6.1 | 11.0 | -0.5 | 112.4*
CCn1cc(C(=O)NC(=S)Nc2sc3c(c2C(=O)OC)CCCCCC3)cn1 | 6.5 | 4.2 | 4.9 | 74.0* | 0.0 | 2.8
